Key:
[1] = Inhibition of apamin-sensitive SK channel
[2] = Dissociation constant, pKa at pH 1.8 to 2.0; type: physicochemical
Method in brief: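 pKa by potentiometric titration on a Sirius PCA200 analyser; at least three aqueous solutions titrated; sample acidified to pH 1.8–2.0 with 0.5 M aqueous HCl, then titrated with 0.5 M aqueous KOH to pH 12.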

[3] = Inhibition of sigma 2 receptor at 10 uM
[4] = Inhibition of L-type calcium channel at 10 uM
[5] = Lipophilicity, log P of the compound; type: physicochemical; settings: octanol/water
Method in brief: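 logP by potentiometric titration on a Sirius PCA200 analyser; at least three titrations at different phase volume ratios, mean logP reported; sample acidified to pH 1.8–2.0 with 0.5 M HCl, titrated with 0.5 M KOH to pH 12.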

[6] = target: Small conductance calcium-activated potassium channel protein 3 (Homo sapiens, UniProt Q9UGI6); test: Inhibition of SK3 expressed in CHO FlipIn cells by whole cell patch-clamp assay; type: cell-based
[7] = target: T1, 5-hydroxytryptamine receptor 1A (Homo sapiens) (UniProt P08908); test: Inhibition of 5HT1A receptor at 10 uM
T1 sequence (whole entry): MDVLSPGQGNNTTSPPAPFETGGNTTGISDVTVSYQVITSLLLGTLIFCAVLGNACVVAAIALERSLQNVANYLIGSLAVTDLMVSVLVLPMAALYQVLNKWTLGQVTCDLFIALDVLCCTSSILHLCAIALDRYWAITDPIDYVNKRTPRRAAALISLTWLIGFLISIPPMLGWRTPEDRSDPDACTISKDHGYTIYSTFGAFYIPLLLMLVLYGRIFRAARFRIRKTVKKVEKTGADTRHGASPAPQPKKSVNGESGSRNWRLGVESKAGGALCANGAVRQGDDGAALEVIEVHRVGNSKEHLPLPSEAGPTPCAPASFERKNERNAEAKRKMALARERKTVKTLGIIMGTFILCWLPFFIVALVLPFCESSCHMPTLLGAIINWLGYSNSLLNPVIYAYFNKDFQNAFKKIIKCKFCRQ

[8] = target: Small conductance calcium-activated potassium channel protein 1 (Homo sapiens, UniProt Q92952); test: Inhibition of SK1 expressed in CHO FlipIn cells by whole cell patch-clamp assay; type: cell-based
Method in brief: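 Whole-cell patch clamp on CHO FlipIn cells stably transfected with SK1, grown in Ham's F-12 with 10% calf serum, streptomycin/penicillin and hygromycin-B. Pipette solution (mM): KCl 130, EGTA 10, CaCl2 8.751, MgCl2 1.08, Hepes 10 ([…]), pH 7.2. K+ currents at −50 mV; percent inhibition at increasing concentrations, normalised to full block by 100 µM N-methyl-laudanosine.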

[9] = target: Small conductance calcium-activated potassium channel protein 2 (Homo sapiens, UniProt Q9H2S1); test: Inhibition of SK2 expressed in CHO FlipIn cells by whole cell patch-clamp assay; type: cell-based
[10] = Inhibition of apamin-sensitive SK channel at 10 uM
[11] = target: Histamine H3 receptor (Homo sapiens) (UniProt Q9Y5N1); test: Inhibition of histamine H3 receptor at 10 uM
[12] = target: D(2) dopamine receptor (Homo sapiens) (UniProt P14416); test: Inhibition of dopamine D2 receptor at 10 uM
D(2) dopamine receptor (Homo sapiens), sequence (P14416 whole entry): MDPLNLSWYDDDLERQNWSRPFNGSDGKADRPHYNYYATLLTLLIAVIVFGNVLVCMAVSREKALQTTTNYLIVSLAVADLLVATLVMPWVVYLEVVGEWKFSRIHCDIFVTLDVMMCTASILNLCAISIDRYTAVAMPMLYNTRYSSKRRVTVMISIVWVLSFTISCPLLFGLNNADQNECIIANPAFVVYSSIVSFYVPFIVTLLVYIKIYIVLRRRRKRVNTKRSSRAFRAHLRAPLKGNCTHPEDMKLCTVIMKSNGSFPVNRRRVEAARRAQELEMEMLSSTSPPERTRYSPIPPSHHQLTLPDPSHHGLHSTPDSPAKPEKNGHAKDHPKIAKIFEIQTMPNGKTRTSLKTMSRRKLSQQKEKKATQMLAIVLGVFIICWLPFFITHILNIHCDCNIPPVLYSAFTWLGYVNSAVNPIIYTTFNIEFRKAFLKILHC

Small conductance calcium-activated potassium channel protein 1, sequence (Q92952 whole entry): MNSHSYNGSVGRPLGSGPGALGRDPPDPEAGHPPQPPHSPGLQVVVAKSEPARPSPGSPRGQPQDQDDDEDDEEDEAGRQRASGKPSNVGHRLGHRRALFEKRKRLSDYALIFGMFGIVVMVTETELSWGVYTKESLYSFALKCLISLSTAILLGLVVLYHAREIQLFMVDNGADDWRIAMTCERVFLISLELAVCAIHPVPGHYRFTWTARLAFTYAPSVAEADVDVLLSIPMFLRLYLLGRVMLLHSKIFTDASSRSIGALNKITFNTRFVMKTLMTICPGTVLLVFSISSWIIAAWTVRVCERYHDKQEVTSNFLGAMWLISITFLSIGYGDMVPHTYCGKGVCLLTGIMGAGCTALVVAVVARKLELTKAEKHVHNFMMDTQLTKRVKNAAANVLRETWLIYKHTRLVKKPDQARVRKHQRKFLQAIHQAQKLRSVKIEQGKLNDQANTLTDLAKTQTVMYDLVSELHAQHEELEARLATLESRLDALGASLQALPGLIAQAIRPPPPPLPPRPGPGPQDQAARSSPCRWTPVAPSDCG
Small conductance calcium-activated potassium channel protein 2, sequence (Q9H2S1 whole entry): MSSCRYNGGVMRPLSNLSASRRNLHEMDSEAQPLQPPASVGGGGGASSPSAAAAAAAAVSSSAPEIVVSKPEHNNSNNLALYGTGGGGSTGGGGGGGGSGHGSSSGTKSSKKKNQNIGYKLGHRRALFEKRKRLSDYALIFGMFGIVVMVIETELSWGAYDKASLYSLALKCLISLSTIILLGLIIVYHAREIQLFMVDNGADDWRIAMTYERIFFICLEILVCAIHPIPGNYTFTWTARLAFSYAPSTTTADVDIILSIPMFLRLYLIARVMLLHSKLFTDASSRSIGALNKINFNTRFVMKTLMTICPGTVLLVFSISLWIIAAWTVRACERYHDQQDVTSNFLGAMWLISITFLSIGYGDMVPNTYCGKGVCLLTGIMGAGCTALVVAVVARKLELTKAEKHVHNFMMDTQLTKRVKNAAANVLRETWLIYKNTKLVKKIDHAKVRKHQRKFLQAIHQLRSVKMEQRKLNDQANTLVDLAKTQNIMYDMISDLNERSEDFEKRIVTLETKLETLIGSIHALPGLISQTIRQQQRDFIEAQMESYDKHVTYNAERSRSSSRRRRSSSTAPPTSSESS
Histamine H3 receptor (Homo sapiens), sequence (Q9Y5N1 whole entry): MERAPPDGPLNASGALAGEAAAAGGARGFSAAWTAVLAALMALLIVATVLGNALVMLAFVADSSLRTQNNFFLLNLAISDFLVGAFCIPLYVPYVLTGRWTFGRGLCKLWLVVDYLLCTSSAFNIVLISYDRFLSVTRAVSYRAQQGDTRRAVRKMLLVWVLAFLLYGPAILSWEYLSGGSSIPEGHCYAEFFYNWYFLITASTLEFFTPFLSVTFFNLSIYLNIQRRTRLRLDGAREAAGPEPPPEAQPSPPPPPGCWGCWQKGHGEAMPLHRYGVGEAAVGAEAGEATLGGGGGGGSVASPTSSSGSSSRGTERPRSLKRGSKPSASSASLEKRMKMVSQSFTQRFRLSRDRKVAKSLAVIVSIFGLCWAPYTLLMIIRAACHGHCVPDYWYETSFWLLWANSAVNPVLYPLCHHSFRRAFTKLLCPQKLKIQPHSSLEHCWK
Small conductance calcium-activated potassium channel protein 3, sequence (Q9UGI6 whole entry): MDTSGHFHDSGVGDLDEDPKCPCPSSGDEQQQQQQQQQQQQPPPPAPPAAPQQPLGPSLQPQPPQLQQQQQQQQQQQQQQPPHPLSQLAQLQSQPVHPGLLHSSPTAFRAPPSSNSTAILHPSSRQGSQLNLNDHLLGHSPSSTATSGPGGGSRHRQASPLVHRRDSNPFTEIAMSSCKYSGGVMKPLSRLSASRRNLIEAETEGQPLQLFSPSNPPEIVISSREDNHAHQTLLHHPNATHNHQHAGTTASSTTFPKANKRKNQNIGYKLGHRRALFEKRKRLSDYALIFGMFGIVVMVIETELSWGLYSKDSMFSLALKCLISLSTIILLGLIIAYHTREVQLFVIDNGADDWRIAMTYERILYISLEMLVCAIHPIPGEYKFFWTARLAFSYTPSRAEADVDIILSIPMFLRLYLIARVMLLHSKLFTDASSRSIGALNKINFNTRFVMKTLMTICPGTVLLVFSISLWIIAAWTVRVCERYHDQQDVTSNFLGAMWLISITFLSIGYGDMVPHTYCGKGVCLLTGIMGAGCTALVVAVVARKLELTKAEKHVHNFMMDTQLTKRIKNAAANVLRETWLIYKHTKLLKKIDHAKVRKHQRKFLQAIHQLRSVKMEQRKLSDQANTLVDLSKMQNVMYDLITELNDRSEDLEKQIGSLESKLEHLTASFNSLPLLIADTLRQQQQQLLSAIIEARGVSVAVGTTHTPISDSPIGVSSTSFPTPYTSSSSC

In the case of `COc1ccc(CC2c3cc(OC)c(OC)cc3CCN2C)cc1OC` (configuration not stated) [LAUDANOSINE], the Ki [1] is reported as 30000 nM.

`Cc1cc(N)c2ccccc2[n+]1CCCCCCCCCC[n+]1c(C)cc(N)c2ccccc21` [DEQUALINIUM CHLORIDE] showed a Ki [1] of 221 nM.

In the case of `COc1cc2c(cc1OC)[C@@H](CCC[C@H]1c3cc(OC)c(OC)cc3CCN1C)N(C)CC2`, the Ki [1] is reported as 1420 nM.

Work on `COc1cc2c(cc1OC)[C@@H](CCC[C@@H]1c3cc(OC)c(OC)cc3CCN1C)N(C)CC2` yielded a Ki [1] of 1880 nM.

`COc1cc2c(cc1OC)[C@H](CCC[C@H]1c3cc(OC)c(OC)cc3CCN1C)N(C)CC2` gave a pKa [2] of 8.1, an inhibition [3] of 39% and an inhibition [4] of 36%. The logP [5] was 2.9, the IC50 [6] was 3000 nM and the inhibition [7] was 39%. It also gave an IC50 [8] of 3800 nM, an IC50 [9] of 2600 nM and a Ki [1] of 293 nM. For the same compound, the inhibition [10] was 61%, the inhibition [11] was 37% and the inhibition [12] was 31%.

For `COc1ccc(C[C@H]2c3cc(OC)c(OC)cc3CC[N+]2(C)C)cc1OC` [LAUDANOSINE METHIODIDE], the Ki [1] was 1600 nM.
